Shown are actives, neighbours in structure and some others; about 2% of the full set was active somewhere.
S100A4 inh HTS = blocks human S100A4 binding to myosin IIA peptide; AID 652163; P26447; S100A4/TAMRA-MyoIIA peptide fluorescence polarization; inhibition, % at 10.7 µM; 360,000 compounds, 0.14% hits;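 active = mean inhibition of at least 70% across replicates, with every replicate also reaching that level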
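Material: S100A4 monomer protein | Medium: HEPES pH 7.2 with CaCl2, KCl, NaCl, DTT, Triton | Reagent: Labelled myosin peptide probe, 5 nM | Doses: One dose per compound | Times: 5 min incubation before reading | Benchmarks: Neutral control DMSO, positive control TFP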
Statin myotox sup = protects C2C12 myotubes from simvastatin toxicity | rescue of ATP level, % at 7.49 µM | ATP luminescence, 48 h; scaled: DMSO 0, geranylgeraniol control 100 | 330,000 compounds, 0.78% hits | AID 602340;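 active = mean ATP rescue above about 67%, or every replicate alone reaching that limit, limit read from the data, passing the limit was not always enough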;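 note: myotubes were challenged with 10 µM simvastatin during compound exposure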
CDK5 inh = inhibitors of human CDK5/p35 kinase | 330,000 compounds, 0.01% hits | Recombinant CDK5/p35, ADP-Glo luminescence, 60 min | Q00535+Q15078 | inhibition, % at 10 µM;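 active = highest replicate inhibition of at least 50% and at least 75% of replicates reaching 50%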;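 note: plate controls were DMSO neutral control for no effect and GW8510 at 10 µM for full effect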
CAL PDZ FP-1 = human CAL PDZ-peptide interaction inhibition | Q9HD26 | purified CAL PDZ, TMR-peptide fluorescence polarization, 1 h | inhibition, % at 20 µM | 330,000 compounds, 0.02% hits;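 active = highest replicate inhibition of at least 40%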;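 note: plate controls were DMSO neutral control wells for no effect and unlabeled competitor peptide control wells for full effect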
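Assay system – tagged CAL PDZ protein CerCALP, purified · Timing – 1 h at RT · Compound – single point, 20 µM · Measured by – fluorescence polarization from S- and P-plane intensities, G-factor corrected · Evaluation – inhibition from polarization loss · Probe or stimulus – TMR reporter peptide T*-PRC34 · Buffer or medium – pH 7.4 phosphate-saline buffer, reducing agent, detergent, IgG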
dFosB act = enhances mouse delta FosB homodimer DNA binding; purified delta FosB, TAMRA-CDK5 oligo fluorescence polarization; percent of positive-control signal above neutral wells; activation, % at 25 µM; 340,000 compounds, 0.99% hits; AID 493131;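 active = mean activation above about 17%, with every replicate also reaching it, limit read from the data, passing the limit was not always enough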
CAL PDZ FP-2 = blocks peptide binding to the human CAL PDZ domain; Q9HD26; AID 602252; purified CAL PDZ, TMR-peptide fluorescence polarization, 1 h; inhibition, % at 24.9 µM; 300,000 compounds, 0.92% hits;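 active = mean inhibition of at least 30% with at least half of replicates also reaching 30%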;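 note: 0% = DMSO neutral control and 100% = excess unlabeled competitor peptide PRC23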
Active calls of the source: *; / = not tested or not shown.

SMILES | S100A4 inh HTS | Statin myotox sup | CDK5 inh | CAL PDZ FP-1 | dFosB act | CAL PDZ FP-2
O=C(CSc1nnnn1-c1cccc(F)c1)NC1CC1 | 0 | -1 | 0 | 0 | 1 | 12
COc1ccc(/C=C2\SC(=S)N(CCCC(=O)NNC(=O)c3ccccc3O)C2=O)cc1 | 3 | -4 | 1 | 0 | 45* | 5
O=C(CCc1ccccc1)Nc1ccc(N2CCOCC2)c(Cl)c1 | / | 113* | -1 | -1 | -9 | -17
CCCN1CCCCC(NC(=O)c2ccccc2C)C1=O (stereo unspecified) | -4 | / | / | / | / | /
O=[N+]([O-])c1ccc(C(O)CN2CCN(C/C=C/c3ccccc3)CC2)cc1 (stereo unspecified) | -1 | -7 | 0 | 2 | -4 | -1
C[C@H]1CN([C@@H](C)CO)S(=O)(=O)c2ccc(Br)cc2O[C@@H]1CN(C)S(=O)(=O)c1ccc(F)cc1 | 3 | 88* | / | / | / | /
C/C(NCc1ccccc1)=C(\C#N)C(=O)NCc1ccccc1 | / | -20 | 0 | -1 | -6 | 0
O=C(Nc1ccccc1F)c1coc(=O)c(Br)c1 | -2 | / | 0 | 0 | 6 | 1
Cc1cc2ccccc2n1CCNC(=O)Cc1cccc2ccccc12 | 73* | 17 | -2 | 0 | -3 | 11
CCCC#Cc1ccc2c(c1)O[C@@H](CN(C)C(=O)c1ccccc1F)[C@@H](C)CN([C@@H](C)CO)S2(=O)=O | -4 | 2 | / | / | / | /
Cc1ccc(S(=O)(=O)N(C)c2ccc(C(=O)N3CCCCC3)cc2)cc1 | 10 | -8 | 0 | 0 | -3 | 0
Fc1ccc(NC(=S)Nc2ccc(F)c(Cl)c2)cc1Cl | / | 69* | 1 | -2 | -3 | -6
CCOC(=O)CSc1nc(C)c(C(=O)OCC)s1 | / | / | 0 | 0 | -11 | -2
COc1ccc(C(=O)NNC(=O)c2ccccn2)cc1 | -3 | / | 55* | -3 | -8 | 0
CC(C)(C)OC(=O)NCc1ccc(CNC(=O)c2nc[nH]c2C(=O)N2CCc3ccccc3C2)cc1 | 0 | 6 | -1 | 0 | 2 | 1
COc1ccc(NC(=O)N(C)C[C@@H]2Oc3ccc(NS(=O)(=O)c4ccc(F)cc4)cc3C(=O)N([C@H](C)CO)C[C@H]2C)cc1 | -3 | 11 | / | / | / | /
C[C@H](NC(=O)C[C@@H]1CC[C@H](NC(=O)C2CCOCC2)[C@@H](CO)O1)c1ccccc1 | 111* | 2 | / | / | / | /
CCCC(=O)Nc1ccc2c(c1)OC[C@@H](C)N(Cc1ccncc1)C[C@H](C)[C@H](OC)CN(C)C2=O | 121* | -17 | / | / | / | /
CCCCCCC12C(=Cc3cc4c(cc31)OCCO4)c1cc(OC)c(OC)cc1C(CC(=O)OC)N2C(=O)OC (stereo unspecified) | -2 | / | / | / | / | /
COc1ccc(NC(=O)c2cccc(S(=O)(=O)N3CCCC3)c2)cc1OC | 3 | 3 | 0 | 0 | -1 | 77*
Cc1nn(C(C)(C)C)c(OC(=O)c2ccc(Br)o2)c1Sc1ccccc1 | / | -2 | -1 | -2 | -8 | -3
CCC(C)(C(=O)NC1CCCCC1)N(C(=O)c1ccccn1)c1ccccc1 (stereo unspecified) | / | / | -1 | 1 | -9 | /
